Results on four compounds are retold here after ChEMBL document CHEMBL2406957, “C-(α-d-Glucopyranosyl)-phenyldiazomethanes-irreversible inhibitors of α-glucosidase” (Bioorg Med Chem, 2013).

For orientation: IC50 means the concentration that gives 50% inhibition. Read a high IC50 as weaker potency. By half-life is commonly meant how long it takes for the measured level to halve. One may read the inhibition as the percentage by which the read-out fell short of the control.

Structures are written as SMILES. Calls of active or inactive are those of the source. The calls are words filed in the database; no cut-off is given here.

Series [1] in a line: Irreversible inhibition of Saccharomyces cerevisiae alpha-glucosidase using PNPG as substrate by Kitz-Wilson plot analysis. In outline:
(§1)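 Yeast α-glucosidase (final 4 µg/mL, 0.064 µM) preincubated at 30 °C in pH 7.5 Tris–HCl with inhibitor at final 0.01–0.08 mM. Aliquots taken at 5–40 min into 2 mM PNPG (pH 6.8), 5 min at 30 °C, Na2CO3 quench, A400. Activity as % of no-inhibitor control. kobs from first-order fits; Ki and ki from double-reciprocal Kitz–Wilson replot.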

Series [2] in a line: Inhibition of Saccharomyces cerevisiae alpha-glucosidase using PNPG as substrate incubated for 40 mins prior to substrate addition measured after 5 mins by spectrophotometry. In short, it runs like this: (§2)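 Enzyme (final 4 µg/mL, 0.064 µM) incubated 40 min at 30 °C in pH 7.5 buffer with compound at final 0.01–0.08 mM. Aliquot then added to 2 mM PNPG in pH 6.8 buffer for 5 min at 30 °C. Reaction quenched with Na2CO3, p-nitrophenolate read at 400 nm. Residual activity expressed relative to enzyme control.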

A short description of series [3]: Half life of the compound in buffer at 50 uM at pH 4.0 by UV-vis spectrophotometric analysis. It is filed as physicochemical. In short, it runs like this: (§3)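 Isolated diazo compound dissolved at 50 μM in buffer of set pH (7.0 down to 3.0) in a cuvette; UV spectra scanned 190–350 nm every 30 s at room temperature until no further change. Blue shift of λmax followed; decay fitted to a single exponential, t1/2 = t1 ln2.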

For series [4], the system named is Saccharomyces cerevisiae. Nature of the series: Inhibition of Saccharomyces cerevisiae alpha-glucosidase using PNPG as substrate at 60 uM incubated for 40 mins prior to substrate addition measured after 5 mins by spectrophotometry relative to control. In outline: as §2
Series [5] relates to Saccharomyces cerevisiae. Nature of the series: Irreversible inhibition of Saccharomyces cerevisiae alpha-glucosidase using PNPG as substrate assessed as residual enzyme activity incubated for 5 to 40 mins prior to substrate addition measured after 5 mins by spectrophotometry. In outline: as §1
Series [6] is described as follows: Half life of the compound in buffer at 50 uM at pH 3.0 by UV-vis spectrophotometric analysis. It counts as physicochemical. In short, it runs like this: as §3
Series [7] in a line: Half life of the compound in buffer at 50 uM at pH 6.0 by UV-vis spectrophotometric analysis. It counts as physicochemical. In outline: as §3
Series [8] is described as follows: Chemical stability of the compound in neutral media at 50 uM at pH 7.0 by UV-vis spectrophotometric analysis. It is filed as physicochemical. The following applies: buffer, pH 7, 50 µM. In outline:
as §3

Series [9] can be described thus: Half life of the compound in buffer at 50 uM at pH 5.0 by UV-vis spectrophotometric analysis. It counts as physicochemical. In short, it runs like this:
as §3

Series [10] has as its system Saccharomyces cerevisiae. Nature of the series: Irreversible inhibition of Saccharomyces cerevisiae alpha-glucosidase using PNPG as substrate at 0.04 mM incubated for 5 to 40 mins prior to substrate addition measured after 5 mins by spectrophotometry in presence of (2R,3R,4R,5S,6R)-2-((R)-amino(phenyl)methyl)-6-(hydroxymethyl)tetrahydro-2H-pyran-3,4,5-triol.
The nature of series [11]: Reversible inhibition of Saccharomyces cerevisiae alpha-glucosidase using PNPG as substrate.

In [1], `N#Cc1ccc(C(=[N+]=[N-])[C@H]2O[C@H](CO)[C@@H](O)[C@H](O)[C@H]2O)cc1` had a Ki of 2160 µM. In [2], the IC50 is 20.6 µM. Moreover, the half-life at 50 µM in [3] is 0.483 min; in series [6], 0.183 min; in [7], 4.2 min; in series [9], 2.35 min. Besides, the results for the inhibition in series [4] and in [5] were 90% and “Dose-dependent effect”, respectively. Besides, in series [8], the Stability result is recorded as “Stable”. The inhibition result in series [10] was “inactive”.

`N#Cc1ccc(C[C@H]2O[C@H](CO)[C@@H](O)[C@H](O)[C@H]2O)cc1` came in with an inhibition in series [4] of 40%.

Compound `N#Cc1ccc([C@H](O)[C@H]2O[C@H](CO)[C@@H](O)[C@H](O)[C@H]2O)cc1` gave an inhibition in [4] of 40%.

`N[C@H](c1ccccc1)[C@H]1O[C@H](CO)[C@@H](O)[C@H](O)[C@H]1O`: the Ki in series [11] was found to be 1.1 µM.
